The structures appear in SMILES notation. ≈ marks a conversion by molar mass, not a printed value.

One series deals with Plasma. The experiment in a line: AUC (0 to 24 hrs) in plasma of urinary tract infection C3H/HeN mouse model assessed as Sodium3'-Chloro-4'-(alpha-D-mannopyranosyloxy)-biphenyl-4-carboxylate level at 50 mg/kg, po administered as single dose measured after 6 hrs by LC-MS analysis. Format: ADME, organism-based. Also noted: time < 24 hr, dose 50 mg/kg, route oral. Particulars: in vivo. The procedure, abridged: (§1)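 Female C3H/HeN mice (19-25 g) given a single 50 mg/kg oral dose by gavage. Compound dissolved in DMSO, then diluted in 1% Tween-80/PBS to a suspension. Blood and urine (10 μL) sampled at 6 min, 30 min, 1, 2, 4, 6, 8 and 24 h. Proteins precipitated with methanol, then LC-MS; for the prodrug, both ester and carboxylate metabolite measured; n=6.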

Series [1] in a line: Lipophilicity, log D at pH 7.4 by miniatured shake flask method. Format: physicochemical. To be noted: buffer. The procedure, abridged:
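Octanol-saturated 0.1 M phosphate pH 7.4 containing analyte at 1 μM, overlaid with octanol at two volume ratios, three wells each. Shaken 2 h at 25 °C, then centrifuged; aqueous phase measured by LC-MS. log D computed from depletion. Accepted when the ratio means agree within 0.1.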

Series [2] can be described thus: Stability of the compound in simulated gastrointestinal fluid assessed as compound remaining after 2 hrs by LC-MS analysis. Format: physicochemical. To be noted: read-out: Stability.
Series [3] is described as follows: Plasma protein binding in human by miniatured equilibrium dialysis method. In kind it is ADME, cell-free. Particulars: read-out: PPB (converted). The procedure, abridged: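 Human plasma adjusted to pH 7.5 with analyte at 10 μM, dialysed against 0.1 M phosphate pH 7.5 (MWCO 12-14 K) for 5 h at 37 °C in triplicate. Compartments MeCN-precipitated and measured by LC-MS; fb = 1 − cbuffer/cplasma.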
On the technique in general: In equilibrium dialysis free small molecules cross a membrane that holds back macromolecules.

The test system of series [4] is Liver. The experiment in a line: Metabolic stability of the compound in mouse liver microsomes assessed as degradation by carboxylesterase at 2 uM by LC-MS analysis in presence of CES inhibitor BNPP. In kind it is ADME, Microsome. The procedure, abridged:
(§2)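 Pooled male mouse liver microsomes (0.25 mg/mL) with 2 μM compound in 0.1 M TRIS pH 7.4 and 2 mM MgCl2 at 37 °C. Samples at 0, 1, 3, 6 and 15 min quenched in cold MeCN; LC-MS as % remaining. The inhibitor arm used microsomes pre-incubated 5 min with 1 mM BNPP.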
For orientation: Liver microsomes are a subcellular fraction often used to study metabolism.

The nature of series [5]: AUC (0 to 24 hrs) in urine of urinary tract infection C3H/HeN mouse model at 50 mg/kg, po administered as single dose measured after 6 hrs by LC-MS analysis. In kind it is ADME, organism-based. Also noted: time < 24 hr, dose 50 mg/kg, route oral. The procedure, abridged:
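Female C3H/HeN mice (19-25 g) gavaged once at 50 mg/kg. Compound dissolved in DMSO and diluted in 1% Tween-80/PBS as a suspension, or given in 200 μL PBS. Blood and urine sampled at 6 min to 24 h, methanol-precipitated, and analysed by LC-MS. For the prodrug, both parent and carboxylate metabolite were measured.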

Series [6] is described as follows: Apparent permeability across human Caco2 cells after 120 mins by HPLC analysis. Format: ADME, cell-based. Particulars: Caco-2. The procedure, abridged:
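Caco-2 cells at passage 60-65 seeded on Transwells and used on days 19-21 in DMEM without pyruvate/phenol red. Only monolayers with TEER >300 Ωcm2 before and after were kept. Apical dosing from 10 mM stock, shaken at 250 rpm. Basolateral samples at 5-120 min by HPLC; Papp = (dQ/dt)/(A·c0). Triplicates.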
Background: Caco-2 cells form a polarised layer with tight junctions and transporters.

Series [7] can be described thus: Stability of the compound in simulated intestinal fluid assessed as compound remaining after 2 hrs by LC-MS analysis. Format: physicochemical. Particulars: read-out: Stability. The procedure, abridged:
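Simulated intestinal fluid (phosphate, NaOH, pancreatin, pH 6) at 37 °C, compound at 10 μM, 500 rpm. Samples at 0-120 min MeCN-quenched; LC-MS as % remaining versus initial.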

Series [8] has as its target Type 1 fimbrin D-mannose specific adhesin (Escherichia coli K-12) (UniProt P08191). The experiment in a line: Ratio IC50 for compound to IC50 for n-heptyl R-D-mannopyranoside for His-tagged FimH expressed in Escherichia coli HM125. The procedure, abridged: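 FimH-CRD-Th-6His (10 μg/mL) coated overnight at 4 °C in 20 mM HEPES, 150 mM NaCl, 1 mM CaCl2, pH 7.4, then blocked with 3% BSA. 4-fold compound dilutions in 5% DMSO competed with streptavidin-peroxidase TM-PAA polymer for 3 h at 25 °C. ABTS read at 415 nm, duplicates. IC50 divided by the IC50 of the heptyl mannoside reference run on the same plate.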

The target of series [9] is Type 1 fimbrin D-mannose specific adhesin (Escherichia coli K-12, UniProt P08191). Briefly: Competitive inhibition of His-tagged FimH carbohydrate recognizing domain expressed in Escherichia coli HM125 using ABTS-substrate after 3 hrs by […] assay. The procedure, abridged: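 FimH-CRD-Th-6His from E. coli HM125 coated at 10 μg/mL overnight at 4 °C and blocked with 3% BSA. 4-fold compound dilutions in HEPES buffer pH 7.4 (5% DMSO) plus streptavidin-peroxidase TM-PAA polymer, 3 h at 25 °C. ABTS developed 4 min and read at 415 nm. Duplicates; heptyl mannoside reference on each plate.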

Series [10] relates to Liver. The experiment in a line: Metabolic stability of the compound in mouse liver microsomes assessed as degradation by carboxylesterase at 2 uM by LC-MS analysis. Format: ADME, Microsome. The procedure, abridged: as §2
The nature of series [11]: AUC (0 to 24 hrs) in urine of urinary tract infection C3H/HeN mouse model assessed as Sodium3'-Chloro-4'-(alpha-D-mannopyranosyloxy)-biphenyl-4-carboxylate level at 50 mg/kg, po administered as single dose measured after 6 hrs by LC-MS analysis. Also on record: time < 24 hr, dose 50 mg/kg, route oral. Particulars: in vivo. Format: ADME, organism-based. The procedure, abridged:
as §1

A short description of series [12]: Thermodynamic solubility of the compound at pH 6.5 after 24 hrs by LC-MS analysis. Format: physicochemical. Particulars: buffer, read-out: Therm_solubility. The procedure, abridged: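 1 mg solid in 250 μL 50 mM phosphate pH 6.5, sonicated 15 min, shaken 2 h at 25 °C, left 24 h. pH measured, then filtered and diluted; concentration determined by LC-MS.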
A short description of series [13]: Permeability of the compound assessed as membrane retention by PAMPA method. Format: ADME. The procedure, abridged: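 PAMPA with GIT-0 lipid, donor analyte 50 μM at pH 5.0, 6.2 and 7.4 in quadruplicate, 16 h undisturbed incubation. Donor and acceptor quantified by UV and LC-MS.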
A short description of series [14]: AUC (0 to 24 hrs) in plasma of urinary tract infection C3H/HeN mouse model at 50 mg/kg, po administered as single dose measured after 6 hrs by LC-MS analysis. In kind it is ADME, organism-based. Also noted: time < 24 hr, dose 50 mg/kg, route oral. The procedure, abridged: as §1

Chain of Type 1 fimbrin D-mannose specific adhesin (Escherichia coli K-12) (P08191 whole entry): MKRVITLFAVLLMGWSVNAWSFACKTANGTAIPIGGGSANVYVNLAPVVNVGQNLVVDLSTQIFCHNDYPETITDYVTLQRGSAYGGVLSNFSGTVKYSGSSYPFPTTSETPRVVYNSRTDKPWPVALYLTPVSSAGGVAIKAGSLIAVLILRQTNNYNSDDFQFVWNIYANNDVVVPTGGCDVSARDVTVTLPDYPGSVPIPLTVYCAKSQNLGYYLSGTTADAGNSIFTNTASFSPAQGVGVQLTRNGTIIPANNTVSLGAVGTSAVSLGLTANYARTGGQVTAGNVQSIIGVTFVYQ
Chain of Type 1 fimbrin D-mannose specific adhesin (P08191 whole entry, the tested form may be a part): as the sequence (P08191 whole entry) above

`COC(=O)c1ccc(-c2ccc(O[C@H]3O[C@H](CO)[C@@H](O)[C@H](O)[C@@H]3O)c(Cl)c2)cc1`: the figures for the AUC (with Plasma; in [11]) were 2100 ng·h/mL and 21690 ng·h/mL, respectively. For the same compound, in series [1], the logD (commonly the decadic logarithm of the distribution of all forms, ionised or not, between an organic phase and buffer at a given pH) turned out to be 2.32. The remaining at 2 h in series [2] and in series [7] was 80% in each case. For the same compound, the fraction unbound in [3] is 0.06. Moreover, the values for the Stability entry in the series with Liver [4] and in the series with Liver [10] were “Stable” and “Unstable”, respectively. Moreover, the AUC(0-t) – broadly, exposure summed from dosing to a finite time, without extrapolation to infinity – at 24 h stood at 1890 ng·h/mL in [5] and 1020 ng·h/mL in series [14]. Further, the Papp (commonly the rate of passage across a membrane or cell layer, normalised by area and donor concentration) at 2 h in series [6] was determined as 2.05 ×10⁻⁶ cm/s. The Ratio IC50 in [8] was 0.06. Further, the IC50 – broadly, the concentration at which inhibition is half-maximal – in series [9] was 4.8 nM. Also, in series [12], the solubility thermodynamic at 24 h stood at 11.9 µg/mL (≈ 28 µM). Besides, the permeability in [13] is given as 41%.

Source of the values: ChEMBL document CHEMBL1799951, “FimH antagonists for the oral treatment of urinary tract infections: from design and synthesis to in vitro and in vivo evaluation” (J Med Chem, 2010).
